Source: ChEMBL document CHEMBL5046323, “Discovery of Phospholipase D Inhibitors with Improved Drug-like Properties and Central Nervous System Penetrance” (ACS Med Chem Lett, 2022)
≈ marks a conversion by molar mass, not a printed value.

How the values were obtained:
Phospholipase D1 = target: T1, Phospholipase D1 (Homo sapiens, UniProt Q13393); experiment: Inhibition of PLD1 (unknown origin) expressed in human HEK cells by immunoprecipitation assay; assay type: cell-based
T1 sequence (Q13393 whole entry): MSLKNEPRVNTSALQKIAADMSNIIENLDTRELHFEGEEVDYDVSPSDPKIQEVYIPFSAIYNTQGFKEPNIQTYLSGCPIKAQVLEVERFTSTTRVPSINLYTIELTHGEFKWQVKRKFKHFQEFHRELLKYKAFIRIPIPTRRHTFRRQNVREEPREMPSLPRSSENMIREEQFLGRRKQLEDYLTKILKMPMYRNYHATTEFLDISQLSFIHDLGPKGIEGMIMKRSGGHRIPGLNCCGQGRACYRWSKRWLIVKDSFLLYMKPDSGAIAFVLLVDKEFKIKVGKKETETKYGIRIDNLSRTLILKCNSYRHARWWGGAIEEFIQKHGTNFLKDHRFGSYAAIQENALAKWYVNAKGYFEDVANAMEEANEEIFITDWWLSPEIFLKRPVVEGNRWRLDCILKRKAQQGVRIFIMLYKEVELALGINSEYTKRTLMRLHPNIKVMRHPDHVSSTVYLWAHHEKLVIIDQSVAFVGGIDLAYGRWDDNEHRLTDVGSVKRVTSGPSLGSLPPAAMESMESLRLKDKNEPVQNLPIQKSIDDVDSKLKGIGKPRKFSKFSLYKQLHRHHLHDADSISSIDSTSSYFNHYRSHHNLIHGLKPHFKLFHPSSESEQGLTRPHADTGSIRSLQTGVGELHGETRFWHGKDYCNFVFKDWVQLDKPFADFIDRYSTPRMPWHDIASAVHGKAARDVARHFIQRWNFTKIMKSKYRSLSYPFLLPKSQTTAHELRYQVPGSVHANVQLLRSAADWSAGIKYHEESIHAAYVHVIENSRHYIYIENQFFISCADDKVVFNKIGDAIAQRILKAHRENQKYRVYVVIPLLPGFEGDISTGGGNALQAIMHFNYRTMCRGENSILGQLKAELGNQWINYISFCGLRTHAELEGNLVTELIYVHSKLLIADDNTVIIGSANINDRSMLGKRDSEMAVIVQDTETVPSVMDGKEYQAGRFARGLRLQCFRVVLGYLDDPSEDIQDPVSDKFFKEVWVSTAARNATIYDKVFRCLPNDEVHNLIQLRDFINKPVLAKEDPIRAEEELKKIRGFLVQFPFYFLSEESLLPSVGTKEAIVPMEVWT

Phospholipase D2 = Phospholipase D2 (Homo sapiens, UniProt O14939); experiment: Inhibition of PLD2 (unknown origin) expressed in human HEK cells by immunoprecipitation; assay type: cell-based
Method in brief: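 PLD1 or PLD2 immunoprecipitated from HEK-293 cell lysates and captured on plate with an antibody (ELISA format); 08:0 phosphatidylcholine substrate; released choline detected by Amplex Red readout.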

[1] = Microsomal stability in human liver microsomes assessed as intrinsic clearance; assay type: ADME, Microsome; conditions: read-out: CLH
Method in brief: (§1)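 Intrinsic clearance (CLint) determined in rat or human liver microsomes.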

[2] = Microsomal stability in rat liver microsomes assessed as intrinsic clearance; assay type: ADME, Microsome; conditions: read-out: CLH; method in brief: as §1
MDR1 (P-gp) = experiment: Efflux ratio of apparent permeability from basolateral to apical side over apical to basolateral side in dog MDCK-MDR1 cells; assay type: ADME, cell-based, Canis lupus familiaris
Method in brief: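 Efflux ratio calculated as Papp(B–A)/Papp(A–B) across MDR1-transfected MDCK monolayers.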

[3] = target: Phospholipase D1 (Homo sapiens) (UniProt Q13393); experiment: Inhibition of PLD1 in human Calu-1 cells assessed as reduction in d9-phosphobutanol formation by mass spectrometry-based transphosphatidylation assay
[4] = Kinetic solubility of compound at pH 6.8; assay type: physicochemical; conditions: buffer, read-out: Kinetic_solubility
Method in brief: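 Kinetic solubility measured at pH 6.8.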

[5] = Clearance in iv dosed rat administered as cassette dose; assay type: ADME, organism-based; conditions: in vivo
Method in brief: (§2)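 Rat IV clearance from cassette dosing; unbound clearance calculated as CL/fu.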

[6] = Unbound clearance in iv dosed rat administered as cassette dose; assay type: ADME, organism-based; conditions: in vivo; method in brief: as §2

Sequence of Phospholipase D2 (O14939 whole entry): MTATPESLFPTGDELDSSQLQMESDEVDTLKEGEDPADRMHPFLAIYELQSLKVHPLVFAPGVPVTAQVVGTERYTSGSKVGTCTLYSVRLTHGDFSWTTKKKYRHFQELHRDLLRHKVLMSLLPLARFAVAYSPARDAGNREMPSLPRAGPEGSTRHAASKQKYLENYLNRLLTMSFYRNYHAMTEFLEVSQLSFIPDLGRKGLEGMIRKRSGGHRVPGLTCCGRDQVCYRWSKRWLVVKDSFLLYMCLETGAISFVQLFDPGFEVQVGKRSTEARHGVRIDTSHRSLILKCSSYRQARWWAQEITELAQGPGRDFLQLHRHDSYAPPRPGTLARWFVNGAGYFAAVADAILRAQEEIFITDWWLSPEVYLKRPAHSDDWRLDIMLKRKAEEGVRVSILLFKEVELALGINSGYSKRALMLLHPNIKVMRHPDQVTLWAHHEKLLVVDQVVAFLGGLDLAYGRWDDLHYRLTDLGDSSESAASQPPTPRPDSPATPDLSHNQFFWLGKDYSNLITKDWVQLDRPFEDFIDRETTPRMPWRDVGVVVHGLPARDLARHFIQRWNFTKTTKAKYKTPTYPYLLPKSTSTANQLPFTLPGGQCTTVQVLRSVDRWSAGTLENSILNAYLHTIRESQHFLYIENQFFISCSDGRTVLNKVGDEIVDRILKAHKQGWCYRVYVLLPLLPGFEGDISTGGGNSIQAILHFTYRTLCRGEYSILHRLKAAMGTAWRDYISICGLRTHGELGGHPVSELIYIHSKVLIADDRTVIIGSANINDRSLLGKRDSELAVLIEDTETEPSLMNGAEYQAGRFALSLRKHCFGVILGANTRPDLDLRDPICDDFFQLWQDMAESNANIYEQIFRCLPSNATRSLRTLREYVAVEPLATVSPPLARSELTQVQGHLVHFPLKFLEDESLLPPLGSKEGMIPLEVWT

SMILES	IC50 (Phospholipase D1)	IC50 (Phospholipase D2)	CLint scaled [1]	CLint scaled [2]	efflux ratio (MDR1 (P-gp))	IC50 [3]	solubility kinetic [4]	clearance [5]	CL free [6]
CC[C@H]1CN(C(=O)[C@H](C)N2CCC(n3c(=O)[nH]c4ccccc43)CC2)CCN1	68 nM	920 nM	< 4 mL/min/kg	59 mL/min/kg	50	44 nM	–	–	–
C[C@@H](CN1CCC2(CC1)OC(=O)Nc1ccncc12)NC(=O)c1ccc(F)cc1	110 nM	3200 nM	12 mL/min/kg	50 mL/min/kg	47	78 nM	58 µg/mL (≈ 146 µM)	48 mL/min/kg	69 mL/min/kg
C[C@@H](CN1CCC(n2c(=O)oc3ccccc32)CC1)NC(=O)c1ccc(F)cc1	9300 nM	> 10000 nM	23 mL/min/kg	314 mL/min/kg	2	> 10000 nM	–	–	–
C[C@@H](CN1CCC2(CC1)c1ccccc1NC(=O)N2C)NC(=O)c1ccc(F)cc1	> 10000 nM	> 10000 nM	39 mL/min/kg	113 mL/min/kg	93	> 10000 nM	71 µg/mL (≈ 173 µM)	–	–
C[C@@H](CN1CCC2(CC1)CC(=O)Nc1ccccc12)NC(=O)c1ccc(F)cc1	490 nM	> 10000 nM	28 mL/min/kg	83 mL/min/kg	11	460 nM	59 µg/mL (≈ 149 µM)	8.6 mL/min/kg	42 mL/min/kg
C[C@@H]1CN(C(=O)[C@H](C)N2CCC(n3c(=O)[nH]c4ccccc43)CC2)Cc2ccccc21	100 nM	320 nM	> 200 mL/min/kg	> 300 mL/min/kg	22	6 nM	–	–	–
C[C@@H](CN1CCC2(CC1)C(=O)NCN2c1cccc(F)c1)NC(=O)c1ccc(Br)cc1	–	67 nM	89 mL/min/kg	312 mL/min/kg	–	–	3.8 µg/mL (≈ 7.76 µM)	36 mL/min/kg	> 3800 mL/min/kg
C[C@@H](CN1CCC(N2CCNC2=O)CC1)NC(=O)c1ccc(F)cc1	> 10000 nM	> 10000 nM	< 4 mL/min/kg	16 mL/min/kg	7.7	> 10000 nM	–	–	–
C[C@@H]1CNCCN1C(=O)[C@H](C)N1CCC(n2c(=O)[nH]c3ccccc32)CC1	140 nM	–	12 mL/min/kg	84 mL/min/kg	5.4	180 nM	–	–	–
C[C@@H](CN1CCC(c2n[nH]c3ccccc23)CC1)NC(=O)c1ccc(F)cc1	970 nM	> 10000 nM	42 mL/min/kg	311 mL/min/kg	8	4200 nM	–	–	–
C[C@@H](CN1CCC(N2C(=O)Cc3ccccc32)CC1)NC(=O)c1ccc(F)cc1	1200 nM	> 10000 nM	42 mL/min/kg	311 mL/min/kg	8	1100 nM	–	–	–
C[C@@H](CN1CCC2(CC1)OC(=O)NC[C@H]2c1cccc(F)c1)NC(=O)c1ccc(F)cc1	22 nM	64 nM	38 mL/min/kg	394 mL/min/kg	12	2 nM	61 µg/mL (≈ 138 µM)	119 mL/min/kg	308 mL/min/kg
C[C@@H](CN1CCC(n2c(=O)[nH]c3ccccc32)CC1)NC(=O)c1ccc(F)cc1	33 nM	5600 nM	< 4 mL/min/kg	170 mL/min/kg	82	16 nM	–	–	–
C[C@@H](CN1CCC2(CC1)OC(=O)Nc1cccnc12)NC(=O)c1ccc(F)cc1	200 nM	4100 nM	13 mL/min/kg	48 mL/min/kg	68	54 nM	59 µg/mL (≈ 148 µM)	40 mL/min/kg	83 mL/min/kg
C[C@@H]1CN(C(=O)[C@H](C)N2CCC(n3c(=O)[nH]c4ccccc43)CC2)C[C@H](C)N1	40 nM	200 nM	6.9 mL/min/kg	43 mL/min/kg	14	32 nM	–	45 mL/min/kg	68 mL/min/kg
C[C@@H](CN1CCC2(CC1)OC(=O)Nc1cc(F)ccc12)NC(=O)c1ccc(F)cc1	71 nM	1000 nM	68 mL/min/kg	250 mL/min/kg	42	78 nM	–	–	–
CC(=O)N(C)CCN1CCC(n2c(=O)[nH]c3cc(Cl)ccc32)CC1	130 nM	> 10000 nM	–	–	24	180 nM	–	–	–
C[C@@H]1CN(C(=O)[C@H](C)N2CCC(n3c(=O)[nH]c4ccccc43)CC2)CCN1	320 nM	–	< 5 mL/min/kg	29 mL/min/kg	13	190 nM	–	39 mL/min/kg	73 mL/min/kg
C[C@@H](CN1CCC2(CC1)OC(=O)Nc1ccccc12)NC(=O)c1ccc(F)cc1	66 nM	1300 nM	39 mL/min/kg	103 mL/min/kg	218	74 nM	76 µg/mL (≈ 191 µM)	40 mL/min/kg	172 mL/min/kg
C[C@@H](C(=O)N1CCNC(C)(C)C1)N1CCC(n2c(=O)[nH]c3ccccc32)CC1	360 nM	7000 nM	8 mL/min/kg	56 mL/min/kg	5.2	280 nM	–	39 mL/min/kg	73 mL/min/kg
C[C@@H](CN1CCC2(CC1)NC(=O)Nc1ccccc12)NC(=O)c1ccc(F)cc1	280 nM	> 10000 nM	14 mL/min/kg	66 mL/min/kg	67	720 nM	51 µg/mL (≈ 129 µM)	15 mL/min/kg	74 mL/min/kg
